According to ChEMBL document CHEMBL4732260, “Developing novel classes of protein kinase CK1δ inhibitors by fusing [1,2,4]triazole with different bicyclic heteroaromatic systems” (Eur J Med Chem, 2021):
pIC50: −log10 of the molar value. Activity calls are given as the source filed them. No cut-off for these calls is given here.

Legend:
[1] = molecular target: T1, Casein kinase I isoform delta (Homo sapiens, UniProt P48730); assay: Inhibition of recombinant human N-terminal GST-tagged CK1delta (1 to 294 residues) at 40 uM using casein as substrate measured after 60 mins in presence of ATP by Kinase-Glo reagent-based luminescence assay relative to control
Target sequence in this assay (P48730 whole entry, looked up, the tested form may be a part, canonical isoform): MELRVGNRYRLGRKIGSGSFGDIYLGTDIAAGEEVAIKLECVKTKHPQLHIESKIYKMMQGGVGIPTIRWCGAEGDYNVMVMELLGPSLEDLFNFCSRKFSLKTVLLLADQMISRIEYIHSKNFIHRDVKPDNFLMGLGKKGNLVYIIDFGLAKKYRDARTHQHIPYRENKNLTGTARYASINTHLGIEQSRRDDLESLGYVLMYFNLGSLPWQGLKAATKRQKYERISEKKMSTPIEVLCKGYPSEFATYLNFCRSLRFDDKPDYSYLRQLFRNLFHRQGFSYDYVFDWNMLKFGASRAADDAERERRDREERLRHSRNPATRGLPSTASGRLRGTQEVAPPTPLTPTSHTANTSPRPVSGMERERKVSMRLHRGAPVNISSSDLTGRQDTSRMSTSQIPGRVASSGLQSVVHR

[2] = molecular target: T1, Casein kinase I isoform delta; assay: Inhibition of recombinant human N-terminal GST-tagged CK1delta (1 to 294 residues) using casein as substrate measured after 60 mins in presence of ATP by Kinase-Glo reagent-based luminescence assay
Target sequence in this assay (P48730 whole entry, the tested form may be a part, canonical isoform): as the sequence (P48730 whole entry, looked up, the tested form may be a part, canonical isoform) above

[3] = molecular target: Casein kinase I isoform epsilon (Homo sapiens, UniProt P49674); assay: Binding affinity to wild-type human full length CSNK1E (M1 to K416 residues) expressed in bacterial expression system at 10 uM by Kinomescan method relative to control
Method in brief: (§1)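 KINOMEscan competition binding across the CK1 isoform panel, compound at 10 µM. Reported as % binding relative to a […].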

[4] = molecular target: T1, Casein kinase I isoform delta; assay: Inhibition of recombinant human full-length N-terminal GST-tagged CK1delta using casein as substrate measured after 10 mins in presence of ATP by Kinase-Glo reagent-based luminescence assay
Method in brief: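 Full-length CK1δ at 26 nM with 0.1% casein and 4 µM ATP added, in 50 mM HEPES pH 7.5, 1 mM EDTA, 1 mM EGTA, 15 mM Mg acetate. Ten inhibitor concentrations from 100 to 0.026 µM. 10 min at 30 °C, Kinase-Glo stop, luminescence read after 10 min at 30 °C. IC50 given as mean ± standard error of three independent experiments.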
Target sequence in this assay (P48730 whole entry, the tested form may be a part, canonical isoform): as the sequence (P48730 whole entry, looked up, the tested form may be a part, canonical isoform) above

[5] = system: PBL; assay: Cytotoxicity against PHA-stimulated human PBL assessed as inhibition of cell growth after 72 hrs by resazurin based assay
Method in brief: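 PBL isolated from buffy coats by Lymphoprep density gradient, held overnight in RPMI-1640 with 10% FBS. Non-adherent cells at 5×10^5 cells/mL with 2.5 µg/mL PHA. 72 h compound exposure; viability by resazurin fluorescence at 590 nm over 4 h.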

[6] = molecular target: T1, Casein kinase I isoform delta; assay: ATP competitive inhibition of recombinant human N-terminal GST-tagged CK1delta (1 to 294 residues) in presence of varying level of ATP by Kinase-Glo reagent-based luminescence assay
Method in brief: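 Truncated enzyme (16 ng) in 50 mM HEPES pH 7.5, 1 mM EDTA, 1 mM EGTA, 15 mM Mg acetate with 0.1% casein; ATP in the added mix at 4, 40 or 400 µM (Fig. 8-B gives 2, 20, 200 µM). 60 min at 30 °C, then Kinase-Glo, luminescence read after 10 min at 25 °C. Activity is compared across ATP levels.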
Target sequence in this assay (P48730 whole entry, looked up, the tested form may be a part, canonical isoform): as above

[7] = molecular target: Casein kinase I isoform gamma-3 (Homo sapiens) (UniProt Q9Y6M4); assay: Binding affinity to wild-type human full length CSNK1G3 (M1 to K447 residues) expressed in bacterial expression system at 10 uM by Kinomescan method relative to control; method in brief: as §1
[8] = molecular target: T1, Casein kinase I isoform delta; assay: Binding affinity to wild-type human full length CSNK1D (M1 to K409 residues) expressed in bacterial expression system at 10 uM by Kinomescan method relative to control; method in brief: as §1
Target sequence in this assay (P48730 whole entry, looked up, the tested form may be a part, canonical isoform): as above

[9] = molecular target: Casein kinase I isoform alpha (Homo sapiens) (UniProt P48729); assay: Binding affinity to wild-type human partial length CSNK1A1 (M1 to L301 residues) expressed in mammalian expression system at 10 uM by Kinomescan method relative to control; method in brief: as §1
[10] = molecular target: Casein kinase I isoform gamma-2 (Homo sapiens) (UniProt P78368); assay: Binding affinity to wild-type human full length CSNK1G2 (M1 to K415 residues) expressed in bacterial expression system at 10 uM by Kinomescan method relative to control; method in brief: as §1
[11] = system: PBL; assay: Cytotoxicity against human PBL cells assessed as inhibition of cell growth after 72 hrs by resazurin based assay
Method in brief: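 Gradient-isolated PBL held overnight in RPMI-1640 with 10% FBS. Non-adherent resting cells (no PHA) at 5×10^5 cells/mL, exposed to compounds for 72 h. Viability read as resazurin fluorescence at 590 nm over 4 h.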

[12] = system: Fibroblast; assay: Cytotoxicity against human fibroblast assessed as inhibition of cell growth after 72 hrs by resazurin based assay
Method in brief: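 Normal adult fibroblasts grown in DMEM with 10% FBS, seeded at 2×10^4 cells per well. Compounds added after 24 h at several concentrations; viability read 72 h later by resazurin fluorescence at 590 nm over 4 h.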

[13] = molecular target: T2, Casein kinase I isoform alpha-like (Homo sapiens) (UniProt Q8N752); assay: Binding affinity to wild-type human full length CSNK1A1L (M1 to N337 residues) expressed in bacterial expression system at 10 uM by Kinomescan method relative to control; method in brief: as §1
T2 sequence (whole entry): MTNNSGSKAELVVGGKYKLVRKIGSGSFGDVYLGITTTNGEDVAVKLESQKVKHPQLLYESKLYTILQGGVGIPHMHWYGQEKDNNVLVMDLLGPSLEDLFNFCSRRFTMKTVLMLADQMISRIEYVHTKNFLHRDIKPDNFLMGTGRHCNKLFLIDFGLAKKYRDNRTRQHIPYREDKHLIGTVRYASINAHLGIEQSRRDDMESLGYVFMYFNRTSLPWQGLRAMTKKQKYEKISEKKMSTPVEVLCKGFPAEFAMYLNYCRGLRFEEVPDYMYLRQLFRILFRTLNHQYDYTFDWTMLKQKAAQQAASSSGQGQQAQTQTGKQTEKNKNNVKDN

[14] = molecular target: Casein kinase I isoform gamma-1 (Homo sapiens) (UniProt Q9HCP0); assay: Binding affinity to wild-type human partial length CSNK1G1 (T15 to S353 residues) expressed in bacterial expression system at 10 uM by Kinomescan method relative to control; method in brief: as §1
Chain of Casein kinase I isoform gamma-1 (Homo sapiens) (Q9HCP0 whole entry, looked up, the tested form may be a part, canonical isoform): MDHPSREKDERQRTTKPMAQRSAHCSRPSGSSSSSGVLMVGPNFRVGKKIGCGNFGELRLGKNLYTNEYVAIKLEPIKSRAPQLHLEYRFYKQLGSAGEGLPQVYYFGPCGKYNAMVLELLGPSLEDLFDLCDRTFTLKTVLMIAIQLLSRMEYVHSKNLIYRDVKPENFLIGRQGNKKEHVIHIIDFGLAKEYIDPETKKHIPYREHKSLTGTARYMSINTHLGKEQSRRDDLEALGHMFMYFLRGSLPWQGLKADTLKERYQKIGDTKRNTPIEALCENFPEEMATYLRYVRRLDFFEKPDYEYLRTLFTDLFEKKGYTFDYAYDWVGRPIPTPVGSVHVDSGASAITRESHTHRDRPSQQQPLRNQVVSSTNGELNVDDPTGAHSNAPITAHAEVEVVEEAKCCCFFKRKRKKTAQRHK

Chain of Casein kinase I isoform gamma-2 (Homo sapiens) (P78368 whole entry, looked up, the tested form may be a part, canonical isoform): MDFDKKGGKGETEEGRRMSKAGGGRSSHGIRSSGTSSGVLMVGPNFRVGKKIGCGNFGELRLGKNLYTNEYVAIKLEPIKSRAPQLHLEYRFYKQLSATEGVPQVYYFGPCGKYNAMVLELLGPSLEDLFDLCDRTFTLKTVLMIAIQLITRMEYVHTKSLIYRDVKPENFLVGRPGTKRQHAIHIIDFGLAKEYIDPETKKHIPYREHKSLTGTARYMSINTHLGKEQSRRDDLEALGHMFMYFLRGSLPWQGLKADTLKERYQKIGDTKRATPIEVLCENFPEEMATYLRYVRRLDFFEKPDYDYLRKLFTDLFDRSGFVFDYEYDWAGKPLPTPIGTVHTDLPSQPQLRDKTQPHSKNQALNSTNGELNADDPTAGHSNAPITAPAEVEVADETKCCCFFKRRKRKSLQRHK
Chain of Casein kinase I isoform gamma-3 (Homo sapiens) (Q9Y6M4 whole entry, looked up, the tested form may be a part, canonical isoform): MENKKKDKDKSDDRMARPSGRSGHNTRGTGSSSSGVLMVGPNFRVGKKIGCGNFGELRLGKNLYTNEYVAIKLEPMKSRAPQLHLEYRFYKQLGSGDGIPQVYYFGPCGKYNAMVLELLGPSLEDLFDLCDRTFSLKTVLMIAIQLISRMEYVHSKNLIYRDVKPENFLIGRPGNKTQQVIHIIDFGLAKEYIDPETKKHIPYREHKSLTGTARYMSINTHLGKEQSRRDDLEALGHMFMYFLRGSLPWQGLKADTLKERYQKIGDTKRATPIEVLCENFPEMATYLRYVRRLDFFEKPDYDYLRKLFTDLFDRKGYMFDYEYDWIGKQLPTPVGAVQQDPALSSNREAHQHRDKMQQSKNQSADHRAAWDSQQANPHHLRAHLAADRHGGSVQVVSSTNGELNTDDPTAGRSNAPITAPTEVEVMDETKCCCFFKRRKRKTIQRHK
Chain of Casein kinase I isoform alpha (Homo sapiens) (P48729 2-337 limits assumed): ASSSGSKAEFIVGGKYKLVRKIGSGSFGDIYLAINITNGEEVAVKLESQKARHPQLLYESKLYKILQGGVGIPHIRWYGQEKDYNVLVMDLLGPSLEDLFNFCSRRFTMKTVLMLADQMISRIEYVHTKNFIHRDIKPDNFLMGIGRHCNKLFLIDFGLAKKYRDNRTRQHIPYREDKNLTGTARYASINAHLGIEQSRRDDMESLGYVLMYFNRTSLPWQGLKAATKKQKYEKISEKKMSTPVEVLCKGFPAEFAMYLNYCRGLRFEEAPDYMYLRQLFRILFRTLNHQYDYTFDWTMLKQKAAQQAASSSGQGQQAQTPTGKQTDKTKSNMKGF
Chain of Casein kinase I isoform epsilon (P49674 whole entry, looked up, the tested form may be a part, canonical isoform): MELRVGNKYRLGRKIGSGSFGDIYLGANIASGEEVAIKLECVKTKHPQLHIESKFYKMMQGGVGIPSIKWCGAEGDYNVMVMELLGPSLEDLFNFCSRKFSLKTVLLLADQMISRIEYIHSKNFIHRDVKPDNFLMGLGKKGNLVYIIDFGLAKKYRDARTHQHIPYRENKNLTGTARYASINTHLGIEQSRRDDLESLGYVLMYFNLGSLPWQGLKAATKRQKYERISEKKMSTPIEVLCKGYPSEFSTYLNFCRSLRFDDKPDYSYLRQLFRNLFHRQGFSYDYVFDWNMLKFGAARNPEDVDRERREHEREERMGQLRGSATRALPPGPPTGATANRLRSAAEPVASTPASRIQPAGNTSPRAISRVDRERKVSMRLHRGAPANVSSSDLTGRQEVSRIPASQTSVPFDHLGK

CCOC(=O)c1cnc(NCc2ccc(OC)c(OC)c2)n2nc(-c3ccccc3)nc12
inhibition [1]: 35.7%

Nc1nc(NCc2ccccc2)nc2nc(-c3ccc(O)cc3)nn12
pIC50 [2]: 5.88 | inhibition [1]: 70.4%

COc1cc(OC)cc(-c2nc3cc(N(C)C)nc(N)n3n2)c1
inhibition [1]: 33.5%

Nc1nc(NCc2ccccc2)nc2nc(-c3cccc(O)c3)nn12
pIC50 [2]: 6.34 | inhibition [1]: 84.2%

CCOC(=O)c1cnc(N)n2nc(-c3ccc(OCc4ccccc4)cc3)nc12
inhibition [1]: 39.7%

Nc1nc(NCc2ccccc2)nc2nc(-c3cc(O)cc(O)c3)nn12
Activity [3]: 1.4% | pIC50 [4]: 6.52 | pIC50 [5]: < 5.00 | inhibition [6]: Active | Activity [7]: 14% | pIC50 [2]: 6.74 | Activity [8]: 14% | Activity [9]: 3.2% | Activity [10]: 20% | inhibition [1]: 85.3% | pIC50 [11]: < 5.00 | pIC50 [12]: < 5.00 | Activity [13]: 14% | Activity [14]: 32%

CCOC(=O)c1cnc(N)n2nc(-c3ccncc3)nc12
pIC50 [2]: 4.69 | inhibition [1]: 59.7%

CC(C)(C)OC(=O)NCCNC(=O)c1cnc(N)n2nc(-c3cc(O)cc(O)c3)nc12
pIC50 [2]: 5.27 | inhibition [1]: 84.2%

Nc1nc(NC2CCCCC2)nc2nc(-c3cc(O)cc(O)c3)nn12
pIC50 [2]: 6.17 | inhibition [1]: 89.3%

CCOC(=O)c1cnc(N)n2nc(-c3ccccc3)nc12
pIC50 [2]: 5.06 | inhibition [1]: 62.2%

Nc1nc(NCc2ccc(Cl)cc2)nc2nc(-c3cc(O)cc(O)c3)nn12
pIC50 [2]: 6.12 | inhibition [1]: 95.8%

COc1cc(OC)cc(-c2nc3nc(NCc4ccc(F)cc4)nc(N)n3n2)c1
inhibition [1]: 10.5%

NCCNC(=O)c1cnc(N)n2nc(-c3cc(O)cc(O)c3)nc12
pIC50 [2]: 6.68 | inhibition [1]: 93.6%

COc1cc(O)cc(-c2nc3nc(NC4CCCCC4)nc(N)n3n2)c1
pIC50 [2]: 5.48 | inhibition [1]: 68.6%

Nc1nc(NCc2ccccc2)cc2nc(-c3cccc(O)c3)nn12
pIC50 [2]: 6.52 | inhibition [1]: 75.2%

CCOC(=O)c1cnc(N)n2nc(-c3cccc(N)c3)nc12
pIC50 [2]: 4.78 | inhibition [1]: 66.8%

CC(C)(C)OC(=O)NCCNC(=O)c1cnc(N)n2nc(-c3cccc(O)c3)nc12
inhibition [1]: 16.8%

CCOC(=O)c1cnc(N)n2nc(-c3ccc(OC)cc3)nc12
inhibition [1]: 50.3%

CCOC(=O)c1cnc(N)n2nc(-c3ccc(O)cc3)nc12
inhibition [1]: 39.3%

CCOC(=O)c1cnc(N)n2nc(-c3cccc(F)c3)nc12
pIC50 [2]: 4.82 | inhibition [1]: 53.7%

CCOC(=O)c1cnc(N)n2nc(-c3cccc(OC)c3)nc12
pIC50 [2]: 4.60 | inhibition [1]: 52%

Cc1cccc(CNc2nc(N)n3nc(-c4cc(O)cc(O)c4)nc3n2)c1
pIC50 [2]: 6.28 | inhibition [1]: 79.7%

Nc1nc(NCc2ccccc2)cc2nc(-c3cc(O)cc(O)c3)nn12
pIC50 [2]: 6.13 | inhibition [1]: 80.2%

COc1cc(OC)cc(-c2nc3nc(NCc4ccc(Cl)cc4)nc(N)n3n2)c1
inhibition [1]: 9.7%

COc1cccc(-c2nc3nc(NCc4ccccc4)nc(N)n3n2)c1
inhibition [1]: 18.1%

CCOC(=O)c1cnc(N)n2nc(C)nc12
pIC50 [2]: 4.82 | inhibition [1]: 66.6%

CCOC(=O)c1cnc(N)n2nc(-c3cc(O)cc(O)c3)nc12
pIC50 [2]: 6.32 | inhibition [1]: 97.8%

CCOC(=O)c1cnc(N)n2nc(-c3cc4ccccc4[nH]3)nc12
inhibition [1]: 22.4%

Nc1nc(NCc2ccccc2)nc2nc(-c3ccc(O)c(O)c3)nn12
pIC50 [2]: 6.04 | inhibition [1]: 93.8%

Nc1ncc(C(=O)O)c2nc(-c3cccc(O)c3)nn12
pIC50 [2]: 4.57 | inhibition [1]: 75.8%

Oc1cccc(-c2nc3nc(NCc4ccccc4)nc(NCc4ccccc4)n3n2)c1
inhibition [1]: -8.5%

CCNC(=O)c1cnc(N)n2nc(-c3cccc(O)c3)nc12
pIC50 [2]: 6.49 | inhibition [1]: 90.4%

CCOC(=O)c1cnc(NCc2ccccc2)n2nc(-c3cccc(OC)c3)nc12
inhibition [1]: 10.9%

COc1cc(OC)cc(-c2nc3cc(NCc4ccccc4)nc(N)n3n2)c1
inhibition [1]: 19.4%

CCOC(=O)c1cnc(NCc2ccc(-c3ccccc3)cc2)n2nc(-c3cccc(OC)c3)nc12
inhibition [1]: 17.5%

CCOC(=O)c1cnc(NCc2ccc(-c3ccccc3)cc2)n2nc(-c3cccc(O)c3)nc12
inhibition [1]: 9%

COc1cc(OC)cc(-c2nc3nc(NCc4cccc(C)c4)nc(N)n3n2)c1
inhibition [1]: 13.9%

NCCNC(=O)c1cnc(N)n2nc(-c3cccc(O)c3)nc12
pIC50 [2]: 5.90 | inhibition [1]: 93%

CCOC(=O)c1cnc(NCc2ccccc2)n2nc(-c3cccc(O)c3)nc12
inhibition [1]: 1.2%

CCOC(=O)c1cnc(N)n2nc(C3CCCC3)nc12
pIC50 [2]: 4.91 | inhibition [1]: 76.8%

CCOC(=O)c1cnc(N)n2nc(-c3cccc([N+](=O)[O-])c3)nc12
inhibition [1]: 21.6%

CCOC(=O)c1cnc(NCc2ccc(OC)c(OC)c2)n2nc(-c3ccc(F)cc3)nc12
inhibition [1]: 11.3%

CCOC(=O)c1cnc(N)n2nc(-c3ccc(F)cc3)nc12
inhibition [1]: 44.7%

COc1cc(OC)cc(-c2nc3nc(NCc4ccccc4)nc(N)n3n2)c1
inhibition [1]: 4.5%

CCNC(=O)c1cnc(N)n2nc(-c3cc(O)cc(O)c3)nc12
pIC50 [2]: 6.00 | inhibition [1]: 86.1%

CCOC(=O)c1cnc(N)n2nc(-c3cc(OC)cc(OC)c3)nc12
inhibition [1]: 18.8%

CCOC(=O)c1cnc(N)n2nc(-c3cccc(O)c3)nc12
pIC50 [2]: 5.69 | inhibition [1]: 88.9%

CCOC(=O)c1cnc(NC)n2nc(-c3cccc(O)c3)nc12
inhibition [1]: 7.1%

CCOC(=O)c1cnc(N)n2nc(-c3ccc(O)c(O)c3)nc12
pIC50 [2]: 5.32 | inhibition [1]: 98%

Nc1nc(NCc2ccc(F)cc2)nc2nc(-c3cc(O)cc(O)c3)nn12
pIC50 [2]: 6.33 | inhibition [1]: 87%
